Non-standard residues stand in square brackets, D forms with d. Residues, ends and D or L forms follow the SMILES beside them. *: point of attachment. Ala(1-Adamantyl) = N[C@@H](CC12CC3CC(CC(C3)C1)C2)C(=O)O; Sta = CC(C)C[C@H](N)[C@@H](O)CC(=O)O; Adoc = O=C(OC12CC3CC(CC(C3)C1)C2)*; NMeF = CN[C@@H](Cc1ccccc1)C(=O)O; X1 = CC(C)(C)OC(=O)NCCS(=O)(=O)*; αMeF = C[C@](N)(Cc1ccccc1)C(=O)O; Phg = N[C@H](C(=O)O)c1ccccc1; Isovaleryl = CC(C)CC(=O)*; Nle = CCCC[C@H](N)C(=O)O; Nva = CCC[C@H](N)C(=O)O; Cbz = O=C(OCc1ccccc1)*; Boc = CC(C)(C)OC(=O)*; Moc = COC(=O)*
What was measured:
Renin [1] = target: T1, Renin (Homo sapiens, UniProt P00797); experiment: In vitro inhibitory activity against human plasma renin; format: cell-free
T1 sequence (P00797 whole entry): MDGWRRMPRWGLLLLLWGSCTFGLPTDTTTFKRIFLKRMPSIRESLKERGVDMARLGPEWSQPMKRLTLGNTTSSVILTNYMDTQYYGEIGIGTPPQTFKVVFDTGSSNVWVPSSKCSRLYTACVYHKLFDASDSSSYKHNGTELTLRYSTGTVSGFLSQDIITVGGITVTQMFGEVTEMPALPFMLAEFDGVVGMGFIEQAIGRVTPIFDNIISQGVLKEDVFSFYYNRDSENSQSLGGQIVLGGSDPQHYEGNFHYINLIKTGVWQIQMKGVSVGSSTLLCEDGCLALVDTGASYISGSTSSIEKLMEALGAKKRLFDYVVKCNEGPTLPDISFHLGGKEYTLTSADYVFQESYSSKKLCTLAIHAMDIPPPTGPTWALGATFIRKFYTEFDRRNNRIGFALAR

Renin [2] = target: T1, Renin; experiment: In vitro inhibitory activity against monkey plasma renin; format: cell-free, Cercopithecidae; conditions: target entry is the homologue from another species
Renin [3] = target: T1, Renin; experiment: In vitro inhibitory activity against dog plasma renin; format: cell-free, Canis lupus familiaris; conditions: target entry is the homologue from another species
Renin [4] = target: T2, Renin (Rattus norvegicus, UniProt P08424); experiment: In vitro inhibitory activity against rat plasma renin; format: cell-free
T2 sequence (P08424 whole entry): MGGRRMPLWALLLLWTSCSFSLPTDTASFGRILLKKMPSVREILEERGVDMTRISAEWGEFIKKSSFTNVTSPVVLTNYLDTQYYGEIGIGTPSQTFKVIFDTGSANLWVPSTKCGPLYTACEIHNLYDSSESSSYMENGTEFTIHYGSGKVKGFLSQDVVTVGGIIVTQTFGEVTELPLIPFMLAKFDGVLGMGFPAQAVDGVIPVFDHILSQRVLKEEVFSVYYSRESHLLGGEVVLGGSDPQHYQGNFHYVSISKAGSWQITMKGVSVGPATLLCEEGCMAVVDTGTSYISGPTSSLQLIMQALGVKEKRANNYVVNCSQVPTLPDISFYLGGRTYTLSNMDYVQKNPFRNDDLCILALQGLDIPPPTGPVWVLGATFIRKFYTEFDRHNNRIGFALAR

Renin [5] = target: T1, Renin; experiment: In vitro inhibitory activity against man (human) plasma renin; format: cell-free
Renin [6] = target: T1, Renin; experiment: In vitro inhibitory activity against monkey (Callithrix jacchus) plasma renin; format: cell-free; conditions: target entry is the homologue from another species
In short: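 Pooled plasma from animals whose plasma renin activity was stimulated with furosemide, incubated at 37 °C in pH 7.4 phosphate buffer with phenylmethanesulfonyl fluoride as angiotensinase inhibitor and increasing inhibitor concentrations. Angiotensin I generated was measured by RIA (Haber method). IC50 came from nonlinear logit vs log-concentration regression over five to seven concentrations.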

Renin [7] = target: T1, Renin; experiment: Inhibition of monkey plasma renin activity; format: cell-free, Cercopithecidae; conditions: target entry is the homologue from another species
Renin [8] = target: T2, Renin; experiment: Inhibition of rat plasma renin activity
Renin [9] = target: T1, Renin; experiment: Inhibition of man plasma renin activity; format: cell-free
Renin [10] = target: T1, Renin; experiment: Inhibition of dog plasma renin activity; format: cell-free, Canis lupus familiaris; conditions: target entry is the homologue from another species

| Structure (SMILES) | IC50 (Renin [1]) [nM] | further results |
| --- | --- | --- |
| CCC[C@H](N[C@@H](CC(C)C)[C@@H](O)CC(=O)N[C@@H](C)C(=O)N[C@@H](CC(C)C)[C@@H](O)CC(=O)OC)C(=O)N[C@@H](Cc1ccccc1)C(=O)NC(=O)CC(C)C | 42 | IC50 (Renin [5]): 42 nM; IC50 (Renin [6]): 30 nM; IC50 (Renin [3]): 58 nM; IC50 (Renin [4]): 880 nM |
| COC(=O)CC(O)[C@H](CC(C)C)NC(=O)[C@H](C)NC(=O)CC(O)[C@H](CC(C)C)NC(=O)[C@@H](Cc1ccccc1)NC(=O)[C@H](Cc1ccccc1)NC(=O)OCc1ccccc1 (stereo not given in full) | > 10000 |  |
| COC(=O)CC(O)[C@H](CC(C)C)NC(=O)[C@H](C)NC(=O)CC(O)[C@H](CC(C)C)NC(=O)CNC(=O)[C@H](Cc1ccccc1)NC(=O)CC(C)C (stereo not given in full) | 4700 |  |
| COC(=O)CC(O)[C@H](CC(C)C)NC(=O)[C@H](C)NC(=O)CC(O)[C@H](CC(C)C)NC(=O)[C@@H](NS(=O)(=O)CCNC(=O)OCc1ccccc1)C(C)C (stereo not given in full) | > 10000 |  |
| COC(=O)CC(O)[C@H](CC(C)C)NC(=O)[C@H](C)NC(=O)CC(O)[C@H](CC(C)C)NC(=O)CCCNC(=O)[C@H](Cc1ccccc1)NC(=O)CC(C)C (stereo not given in full) | 200 |  |
| COC(=O)C[C@H](O)[C@H](CC(C)C)NC(=O)[C@H](C)NC(=O)C[C@H](O)[C@H](CC(C)C)NC(=O)[C@H](Cc1ccccc1)NC(=O)[C@H](Cc1ccccc1)NC(C)=O (Ac-FF[Sta]A[Sta]-OMe) | 1400 |  |
| COC(=O)C[C@H](O)[C@H](CC(C)C)NC(=O)[C@H](C)NC(=O)C[C@H](O)[C@H](CC(C)C)NC(=O)[C@H](Cc1ccccc1)NC(=O)[C@H](Cc1ccccc1)NC(=O)OC12CC3CC(CC(C3)C1)C2 (Adoc-FF[Sta]A[Sta]-OMe) | 3000 |  |
| COC(=O)C[C@H](O)[C@H](CC(C)C)NC(=O)[C@H](C)NC(=O)C[C@H](O)[C@H](CC(C)C)NC(=O)[C@H](Cc1c[nH]cn1)NC(=O)[C@H](Cc1c[nH]c2ccccc12)NC(=O)OC(C)(C)C (Boc-WH[Sta]A[Sta]-OMe) | 140 | IC50 (Renin [7]): 110 nM; IC50 (Renin [8]): 1300 nM; IC50 (Renin [9]): 140 nM |
| COC(=O)C[C@H](O)[C@H](CC(C)C)NC(=O)[C@H](C)NC(=O)C[C@H](O)[C@H](CC(C)C)NC(=O)[C@H](Cc1c[nH]c2ccccc12)NC(=O)[C@H](Cc1c[nH]c2ccccc12)NC(=O)OC(C)(C)C (Boc-WW[Sta]A[Sta]-OMe) |  | IC50 (Renin [8]): 1000 nM |
| COC(=O)C[C@H](O)[C@H](CC(C)C)NC(=O)[C@H](C)NC(=O)C[C@H](O)[C@H](CC(C)C)NC(=O)[C@H](Cc1c[nH]cn1)NC(=O)[C@H](CC12CC3CC(CC(C3)C1)C2)NC(=O)OC(C)(C)C (Boc-[Ala(1-Adamantyl)]H[Sta]A[Sta]-OMe) | 250 | IC50 (Renin [5]): 250 nM; IC50 (Renin [3]): 650 nM; IC50 (Renin [4]): 2200 nM |
| COC(=O)C[C@H](O)[C@H](CC(C)C)NC(=O)[C@H](C)NC(=O)C[C@H](O)[C@H](CC(C)C)NC(=O)[C@H](Cc1ccccc1)NC(=O)[C@H](Cc1ccccc1)N(C)C(=O)OC(C)(C)C (Boc-[NMeF]F[Sta]A[Sta]-OMe) | > 10000 | IC50 (Renin [5]): 15000 nM; IC50 (Renin [2]): 15000 nM; IC50 (Renin [4]): 17000 nM |
| COC(=O)C[C@H](O)[C@H](CC(C)C)NC(=O)[C@H](C)NC(=O)C[C@H](O)[C@H](CC(C)C)NC(=O)[C@H](Cc1ccccc1)NC(=O)[C@](C)(Cc1ccccc1)NC(=O)OC(C)(C)C (Boc-[αMeF]F[Sta]A[Sta]-OMe) | > 10000 |  |
| COC(=O)C[C@H](O)[C@H](CC(C)C)NC(=O)[C@H](C)NC(=O)C[C@H](O)[C@H](CC(C)C)NC(=O)[C@@H]1CCCN1C(=O)[C@H](Cc1ccccc1)NC(=O)OCc1ccccc1 (Cbz-FP[Sta]A[Sta]-OMe) | 10000 |  |
| COC(=O)C[C@H](O)[C@H](CC(C)C)NC(=O)[C@H](C)NC(=O)C[C@H](O)[C@H](CC(C)C)NC(=O)[C@H](Cc1c[nH]c2ccccc12)NC(=O)[C@H](Cc1ccccc1)NC(=O)OCc1ccccc1 (Cbz-FW[Sta]A[Sta]-OMe) | 1400 |  |
| COC(=O)C[C@H](O)[C@H](CC(C)C)NC(=O)[C@H](C)NC(=O)C[C@H](O)[C@H](CC(C)C)NC(=O)[C@@H](NC(=O)[C@H](Cc1c[nH]c2ccccc12)NC(=O)OCc1ccccc1)C(C)C (Cbz-WV[Sta]A[Sta]-OMe) |  | IC50 (Renin [7]): 25 nM; IC50 (Renin [8]): 22 nM; IC50 (Renin [10]): 42 nM; IC50 (Renin [9]): 150 nM |
| COC(=O)C[C@H](O)[C@H](CC(C)C)NC(=O)[C@H](C)NC(=O)C[C@H](O)[C@H](CC(C)C)NC(=O)[C@H](Cc1ccccc1)NC(=O)[C@H](Cc1ccccc1)NC(=O)CC(C)C (Isovaleryl-FF[Sta]A[Sta]-OMe) | 320 |  |
| COC(=O)C[C@H](O)[C@H](CC(C)C)NC(=O)[C@H](C)NC(=O)C[C@H](O)[C@H](CC(C)C)NC(=O)[C@H](Cc1ccccc1)NC(=O)[C@H](Cc1ccccc1)NS(=O)(=O)CCNC(=O)OC(C)(C)C (X1-FF[Sta]A[Sta]-OMe) | 180 |  |

Second part, led by results:

| IC50 (Renin [1]) [nM] | Structure (SMILES) | further results |
| --- | --- | --- |
| 190 | COC(=O)C[C@H](O)[C@H](CC(C)C)NC(=O)[C@H](C)NC(=O)C[C@H](O)[C@H](CC(C)C)NC(=O)[C@H](Cc1ccccc1)NC(=O)[C@H](Cc1ccccc1)NC(=O)OC(C)(C)C | IC50 (Renin [2]): 130 nM; IC50 (Renin [3]): 76 nM; IC50 (Renin [4]): 190 nM |
| > 10000 | COC(=O)CC(O)[C@H](CC(C)C)NC(=O)[C@H](C)NC(=O)CC(O)[C@H](CC(C)C)NC(=O)[C@H](Cc1ccccc1)NC(=O)[C@@H](Cc1ccccc1)NC(=O)OC(C)(C)C (stereo not given in full) |  |
| 30 | CCCC[C@H](NC(=O)[C@H](Cc1ccccc1)NC(=O)OC(C)(C)C)C(=O)N[C@@H](CC(C)C)[C@@H](O)CC(=O)N[C@@H](C)C(=O)N[C@@H](CC(C)C)[C@@H](O)CC(=O)O (Boc-F[Nle][Sta]A[Sta]-OH) |  |
| 51 | CCC[C@H](NC(=O)[C@H](Cc1ccccc1)NC(=O)OC(C)(C)C)C(=O)N[C@@H](CC(C)C)[C@@H](O)CC(=O)N[C@@H](C)C(=O)N[C@@H](CC(C)C)[C@@H](O)CC(=O)OC (Boc-F[Nva][Sta]A[Sta]-OMe) |  |
| > 10000 | COC(=O)C[C@H](O)[C@H](CC(C)C)NC(=O)[C@H](C)NC(=O)C[C@H](O)[C@H](CC(C)C)NC(=O)[C@H](Cc1ccccc1)NC(=O)[C@@H](NC(=O)OC(C)(C)C)c1ccccc1 (Boc-[Phg]F[Sta]A[Sta]-OMe) |  |
| 7700 | CCCC[C@H](NC(=O)[C@@H](N)Cc1ccccc1)C(=O)N[C@@H](CC(C)C)[C@@H](O)CC(=O)N[C@@H](C)C(=O)N[C@@H](CC(C)C)[C@@H](O)CC(=O)OC (H-F[Nle][Sta]A[Sta]-OMe) |  |
| > 10000 | COC(=O)C[C@H](O)[C@H](CC(C)C)NC(=O)[C@H](C)NC(=O)C[C@H](O)[C@H](CC(C)C)NC(=O)[C@H](CCCCN)NC(=O)[C@H](Cc1ccccc1)NC(=O)CC(C)C (Isovaleryl-FK[Sta]A[Sta]-OMe) |  |
| 75 | COC(=O)C[C@H](O)[C@H](CC(C)C)NC(=O)[C@H](C)NC(=O)C[C@H](O)[C@H](CC(C)C)NC(=O)[C@H](CC(C)C)NC(=O)[C@H](Cc1ccccc1)NC(=O)CC(C)C (Isovaleryl-FL[Sta]A[Sta]-OMe) |  |
| 260 | CCC[C@H](NC(=O)[C@H](Cc1ccccc1)NC(=O)OC)C(=O)N[C@@H](CC(C)C)[C@@H](O)CC(=O)N[C@@H](C)C(=O)N[C@@H](CC(C)C)[C@@H](O)CC(=O)OC (Moc-F[Nva][Sta]A[Sta]-OMe) |  |
